Laboratory results: ChEMBL document CHEMBL5321201, “Investigation of morpholine isosters for the development of a potent, selective and metabolically stable mTOR kinase inhibitor” (Eur J Med Chem, 2023)
pIC50, pKd, pKi: −log10 of the molar value.

Columns and labels:
[1] = target: T1, Phosphatidylinositol 4,5-bisphosphate 3-kinase catalytic subunit alpha isoform (Homo sapiens, UniProt P42336); test: Displacement of Alexa fluor 647-labeled kinase tracer 314 from recombinant N-terminal (His)6-tagged p110alpha (unknown origin) assessed as inhibition constant by TR-FRET based Lanthascreen kinase activity assay
T1 sequence (P42336 whole entry, the tested form may be a part, canonical isoform): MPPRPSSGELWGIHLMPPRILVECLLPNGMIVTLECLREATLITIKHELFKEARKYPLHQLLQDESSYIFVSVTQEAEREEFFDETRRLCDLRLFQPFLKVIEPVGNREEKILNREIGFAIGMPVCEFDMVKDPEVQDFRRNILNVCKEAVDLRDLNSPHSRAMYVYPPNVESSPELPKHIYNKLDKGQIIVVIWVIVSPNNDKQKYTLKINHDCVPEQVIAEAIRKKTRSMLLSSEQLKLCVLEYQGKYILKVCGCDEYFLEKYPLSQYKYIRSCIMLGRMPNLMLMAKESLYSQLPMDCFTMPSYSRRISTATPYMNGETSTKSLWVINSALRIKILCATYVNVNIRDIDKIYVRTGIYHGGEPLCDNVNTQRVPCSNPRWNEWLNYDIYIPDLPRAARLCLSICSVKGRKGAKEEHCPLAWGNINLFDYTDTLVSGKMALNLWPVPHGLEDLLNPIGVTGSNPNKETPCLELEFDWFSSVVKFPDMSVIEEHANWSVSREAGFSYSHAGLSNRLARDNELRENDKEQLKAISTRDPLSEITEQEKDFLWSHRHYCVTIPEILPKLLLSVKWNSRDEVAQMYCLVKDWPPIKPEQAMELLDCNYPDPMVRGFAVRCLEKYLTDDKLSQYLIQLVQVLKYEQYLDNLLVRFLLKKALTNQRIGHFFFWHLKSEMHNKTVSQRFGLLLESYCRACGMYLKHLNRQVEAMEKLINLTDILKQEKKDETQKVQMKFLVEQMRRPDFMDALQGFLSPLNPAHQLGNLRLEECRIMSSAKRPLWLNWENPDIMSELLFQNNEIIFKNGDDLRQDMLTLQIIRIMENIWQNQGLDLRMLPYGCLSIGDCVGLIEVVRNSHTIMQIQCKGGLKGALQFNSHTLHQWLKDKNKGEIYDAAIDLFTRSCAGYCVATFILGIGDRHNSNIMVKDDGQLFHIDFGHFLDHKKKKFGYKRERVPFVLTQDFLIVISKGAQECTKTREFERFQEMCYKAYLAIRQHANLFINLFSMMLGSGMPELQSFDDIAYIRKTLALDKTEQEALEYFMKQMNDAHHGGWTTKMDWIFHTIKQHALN

[2] = target: T2, Serine/threonine-protein kinase mTOR (Homo sapiens, UniProt P42345); test: Displacement of Alexa fluor 647-labeled kinase tracer 314 from N-terminal GST-fused truncated recombinant human mTOR (1360 to 2549 residues) assessed as inhibition constant by TR-FRET based Lanthascreen kinase activity assay
cells [3] = conditions: Homo sapiens, SK-OV-3, 1 h
cells [4] = conditions: Homo sapiens, SK-OV-3, 1 h; remark: listed apart in the source
VL51 = test: cells; conditions: Homo sapiens, VL51, 72 h
cells [5] = conditions: Homo sapiens, SSK41, 72 h
cells [6] = conditions: Homo sapiens, Karpas-1718, 72 h
[7] = Metabolic stability in CD-1 mouse hepatocytes assessed as intrinsic clearance measured per million cells at 5 microM incubated upto 180 mins by LC/MS analysis; type: ADME, cell-based, Hepatocyte; conditions: read-out: CLH
Procedure, shortened: (§1)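 Cryopreserved hepatocytes from the listed species, in suspension at 200,000 cells/well in Williams Medium E with 2 mM L-glutamine and 25 mM HEPES. Compound final 5 µM in 0.5% DMSO, sampled at 0, 15, 60, 90 and 180 min. ACN precipitation, LC-MS. Hepatocyte-free medium served as negative control and 7-ethoxycoumarin as reference; duplicates.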

[8] = Metabolic stability in Sprague-Dawley rat hepatocytes assessed as intrinsic clearance measured per million cells at 5 microM incubated upto 180 mins by LC/MS analysis; type: ADME, cell-based, Hepatocyte; conditions: read-out: CLH; procedure, shortened: as §1
[9] = Metabolic stability in Beagle dog hepatocytes assessed as intrinsic clearance measured per million cells at 5 microM incubated upto 180 mins by LC/MS analysis; type: ADME, cell-based, Canis lupus familiaris, Hepatocyte; conditions: read-out: CLH; procedure, shortened: as §1
[10] = Metabolic stability in human hepatocytes assessed as intrinsic clearance measured per million cells at 5 microM incubated upto 180 mins by LC/MS analysis; type: ADME, cell-based, Hepatocyte; conditions: read-out: CLH; procedure, shortened: as §1
[11] = Metabolic stability in CD-1 mouse hepatocytes assessed as half life at 5 microM incubated upto 180 mins by LC/MS analysis; type: ADME, cell-based, Hepatocyte; procedure, shortened: as §1
[12] = Metabolic stability in Sprague-Dawley rat hepatocytes assessed as half life at 5 microM incubated upto 180 mins by LC/MS analysis; type: ADME, cell-based, Hepatocyte; procedure, shortened: as §1
[13] = Metabolic stability in Beagle dog hepatocytes assessed as half life at 5 microM incubated upto 180 mins by LC/MS analysis; type: ADME, cell-based, Canis lupus familiaris, Hepatocyte; procedure, shortened: as §1
[14] = Metabolic stability in human hepatocytes assessed as half life at 5 microM incubated upto 180 mins by LC/MS analysis; type: ADME, cell-based, Hepatocyte; procedure, shortened: as §1
[15] = target: T2, Serine/threonine-protein kinase mTOR; test: Binding affinity to DNA-tagged mTOR (unknown origin) assessed as dissociation constant by quantitative PCR analysis
Procedure, shortened: (§2)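 Competition binding: DNA-tagged kinases on immobilized ligand competed with an 11-point 3-fold dilution starting at 30 µM. Bound kinase quantified by qPCR of DNA tags. Kd fitted with the Hill equation (slope −1); duplicate experiments, mean reported.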

[16] = target: T1, Phosphatidylinositol 4,5-bisphosphate 3-kinase catalytic subunit alpha isoform; test: Binding affinity to DNA-tagged P13kalpha (unknown origin) assessed as dissociation constant by quantitative PCR analysis; procedure, shortened: as §2
[17] = target: Phosphatidylinositol 4,5-bisphosphate 3-kinase catalytic subunit beta isoform (Homo sapiens, UniProt P42338); test: Binding affinity to DNA-tagged P13kbeta (unknown origin) assessed as dissociation constant by quantitative PCR analysis; procedure, shortened: as §2
Phosphatidylinositol 4,5-bisphosphate 3-kinase catalytic subunit beta isoform, sequence (P42338 whole entry, canonical isoform): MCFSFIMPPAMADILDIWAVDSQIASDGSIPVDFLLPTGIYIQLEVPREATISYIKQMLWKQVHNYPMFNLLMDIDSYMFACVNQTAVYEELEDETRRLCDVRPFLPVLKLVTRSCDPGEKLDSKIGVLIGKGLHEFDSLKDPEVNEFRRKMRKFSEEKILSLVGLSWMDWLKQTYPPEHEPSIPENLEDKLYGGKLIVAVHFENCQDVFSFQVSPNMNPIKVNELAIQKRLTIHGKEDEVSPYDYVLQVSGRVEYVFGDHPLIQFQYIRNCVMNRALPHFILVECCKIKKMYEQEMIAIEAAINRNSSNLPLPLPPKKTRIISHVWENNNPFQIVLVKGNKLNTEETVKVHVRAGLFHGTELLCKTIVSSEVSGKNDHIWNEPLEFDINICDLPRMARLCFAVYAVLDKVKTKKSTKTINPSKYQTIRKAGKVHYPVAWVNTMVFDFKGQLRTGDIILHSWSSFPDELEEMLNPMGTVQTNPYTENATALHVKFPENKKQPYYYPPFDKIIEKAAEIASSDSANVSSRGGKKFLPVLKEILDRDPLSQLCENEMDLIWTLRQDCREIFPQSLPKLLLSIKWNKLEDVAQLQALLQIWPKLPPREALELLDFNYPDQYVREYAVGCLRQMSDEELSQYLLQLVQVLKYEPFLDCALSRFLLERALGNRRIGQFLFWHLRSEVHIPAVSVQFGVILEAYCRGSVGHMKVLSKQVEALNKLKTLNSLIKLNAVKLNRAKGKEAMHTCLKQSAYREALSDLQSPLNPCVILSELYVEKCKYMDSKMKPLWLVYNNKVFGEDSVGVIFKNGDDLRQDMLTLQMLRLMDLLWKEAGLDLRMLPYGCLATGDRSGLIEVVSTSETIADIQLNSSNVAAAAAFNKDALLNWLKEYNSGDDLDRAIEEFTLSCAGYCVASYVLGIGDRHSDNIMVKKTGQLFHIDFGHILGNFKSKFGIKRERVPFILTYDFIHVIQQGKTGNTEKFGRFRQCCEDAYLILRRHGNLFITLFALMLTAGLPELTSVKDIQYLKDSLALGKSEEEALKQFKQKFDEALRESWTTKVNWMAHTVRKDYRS

[18] = target: T3, Phosphatidylinositol 4,5-bisphosphate 3-kinase catalytic subunit delta isoform (Homo sapiens, UniProt O00329); test: Binding affinity to DNA-tagged P13kdelta (unknown origin) assessed as dissociation constant by quantitative PCR analysis; procedure, shortened: as §2
T3 sequence (O00329 whole entry): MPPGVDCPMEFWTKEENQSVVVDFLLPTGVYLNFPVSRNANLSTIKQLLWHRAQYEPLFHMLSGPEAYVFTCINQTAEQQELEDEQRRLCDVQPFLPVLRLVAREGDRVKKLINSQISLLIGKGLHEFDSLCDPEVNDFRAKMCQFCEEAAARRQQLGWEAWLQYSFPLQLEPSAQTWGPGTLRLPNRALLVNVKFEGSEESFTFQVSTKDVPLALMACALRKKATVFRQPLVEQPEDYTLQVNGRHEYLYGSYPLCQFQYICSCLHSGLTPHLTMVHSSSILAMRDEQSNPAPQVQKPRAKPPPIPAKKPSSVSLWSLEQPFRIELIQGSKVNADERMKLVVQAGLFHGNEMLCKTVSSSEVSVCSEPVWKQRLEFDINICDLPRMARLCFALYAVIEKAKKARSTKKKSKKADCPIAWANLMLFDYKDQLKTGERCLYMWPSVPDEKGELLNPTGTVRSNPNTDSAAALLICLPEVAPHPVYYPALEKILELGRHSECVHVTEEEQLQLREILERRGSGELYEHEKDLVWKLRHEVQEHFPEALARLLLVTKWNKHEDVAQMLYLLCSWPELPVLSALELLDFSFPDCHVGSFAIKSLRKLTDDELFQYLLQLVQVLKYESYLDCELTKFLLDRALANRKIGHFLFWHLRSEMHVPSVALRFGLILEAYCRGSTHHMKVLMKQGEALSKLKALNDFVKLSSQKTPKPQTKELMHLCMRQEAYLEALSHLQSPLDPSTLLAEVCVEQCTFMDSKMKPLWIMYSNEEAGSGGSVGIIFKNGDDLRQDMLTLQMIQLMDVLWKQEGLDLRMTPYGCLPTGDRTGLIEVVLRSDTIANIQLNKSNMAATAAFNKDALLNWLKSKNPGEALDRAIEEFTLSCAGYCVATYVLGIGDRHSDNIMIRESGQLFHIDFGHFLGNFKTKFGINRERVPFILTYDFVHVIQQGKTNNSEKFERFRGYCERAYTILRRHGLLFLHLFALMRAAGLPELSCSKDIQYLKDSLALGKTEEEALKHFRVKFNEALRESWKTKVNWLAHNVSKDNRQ

[19] = target: Phosphatidylinositol 4,5-bisphosphate 3-kinase catalytic subunit gamma isoform (Homo sapiens, UniProt P48736); test: Binding affinity to DNA-tagged P13kgamma (unknown origin) assessed as dissociation constant by quantitative PCR analysis; procedure, shortened: as §2
Phosphatidylinositol 4,5-bisphosphate 3-kinase catalytic subunit gamma isoform, sequence (P48736 whole entry, canonical isoform): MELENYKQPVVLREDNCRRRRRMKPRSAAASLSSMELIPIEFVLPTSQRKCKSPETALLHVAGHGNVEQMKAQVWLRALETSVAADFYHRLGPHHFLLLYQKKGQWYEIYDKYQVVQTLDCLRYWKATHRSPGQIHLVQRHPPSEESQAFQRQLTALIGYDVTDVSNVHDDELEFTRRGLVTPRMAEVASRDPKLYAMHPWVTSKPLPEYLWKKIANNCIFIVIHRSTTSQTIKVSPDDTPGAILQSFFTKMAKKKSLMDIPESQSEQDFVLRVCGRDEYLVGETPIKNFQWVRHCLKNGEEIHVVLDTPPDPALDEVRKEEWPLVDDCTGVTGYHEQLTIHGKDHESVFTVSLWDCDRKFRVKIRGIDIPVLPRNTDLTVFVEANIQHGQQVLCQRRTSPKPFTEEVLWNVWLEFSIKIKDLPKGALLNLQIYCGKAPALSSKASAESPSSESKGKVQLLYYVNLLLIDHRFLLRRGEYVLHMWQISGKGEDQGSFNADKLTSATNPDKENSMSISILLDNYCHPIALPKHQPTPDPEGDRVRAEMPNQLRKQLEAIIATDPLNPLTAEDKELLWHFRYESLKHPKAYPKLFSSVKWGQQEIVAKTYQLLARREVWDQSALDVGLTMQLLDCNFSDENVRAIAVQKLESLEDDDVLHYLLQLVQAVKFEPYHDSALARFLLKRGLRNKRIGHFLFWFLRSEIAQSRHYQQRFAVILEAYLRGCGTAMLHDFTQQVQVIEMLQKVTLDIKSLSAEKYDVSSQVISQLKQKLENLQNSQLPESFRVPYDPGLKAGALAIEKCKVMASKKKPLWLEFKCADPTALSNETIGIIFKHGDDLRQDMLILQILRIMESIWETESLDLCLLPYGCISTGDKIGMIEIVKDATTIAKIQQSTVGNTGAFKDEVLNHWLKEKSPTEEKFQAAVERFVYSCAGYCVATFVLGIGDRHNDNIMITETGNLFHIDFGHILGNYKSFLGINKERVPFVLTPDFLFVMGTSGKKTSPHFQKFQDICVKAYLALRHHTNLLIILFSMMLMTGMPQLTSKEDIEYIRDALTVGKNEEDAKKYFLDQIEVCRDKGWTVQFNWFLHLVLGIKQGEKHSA

[20] = target: Phosphatidylinositol 4-kinase beta (Homo sapiens, UniProt Q9UBF8); test: Binding affinity to DNA-tagged P14kbeta (unknown origin) assessed as dissociation constant by quantitative PCR analysis; procedure, shortened: as §2
Phosphatidylinositol 4-kinase beta, sequence (Q9UBF8 whole entry): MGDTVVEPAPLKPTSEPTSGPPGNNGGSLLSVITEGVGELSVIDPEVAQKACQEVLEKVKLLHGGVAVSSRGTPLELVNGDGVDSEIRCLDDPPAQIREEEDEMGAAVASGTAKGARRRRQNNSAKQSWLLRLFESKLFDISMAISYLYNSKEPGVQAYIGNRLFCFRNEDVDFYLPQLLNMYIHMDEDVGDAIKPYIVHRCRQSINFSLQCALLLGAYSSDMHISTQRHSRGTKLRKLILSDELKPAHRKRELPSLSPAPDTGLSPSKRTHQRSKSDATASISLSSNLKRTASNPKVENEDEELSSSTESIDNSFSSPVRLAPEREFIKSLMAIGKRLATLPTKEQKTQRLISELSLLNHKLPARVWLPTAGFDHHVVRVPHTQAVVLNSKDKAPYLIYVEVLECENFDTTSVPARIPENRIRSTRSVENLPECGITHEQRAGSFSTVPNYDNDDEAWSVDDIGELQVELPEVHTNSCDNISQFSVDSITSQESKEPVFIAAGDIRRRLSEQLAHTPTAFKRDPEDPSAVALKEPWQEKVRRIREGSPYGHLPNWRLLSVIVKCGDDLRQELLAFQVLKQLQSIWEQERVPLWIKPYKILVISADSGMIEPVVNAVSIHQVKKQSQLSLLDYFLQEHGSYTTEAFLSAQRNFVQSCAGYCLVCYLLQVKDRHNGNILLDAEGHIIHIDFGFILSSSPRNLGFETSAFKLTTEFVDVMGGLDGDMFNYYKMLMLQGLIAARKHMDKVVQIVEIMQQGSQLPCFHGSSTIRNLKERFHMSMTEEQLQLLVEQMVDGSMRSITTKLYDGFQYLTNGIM

[21] = target: Phosphatidylinositol 3-kinase catalytic subunit type 3 (Homo sapiens, UniProt Q8NEB9); test: Binding affinity to DNA-tagged VPS34 (unknown origin) assessed as dissociation constant by quantitative PCR analysis; procedure, shortened: as §2
Phosphatidylinositol 3-kinase catalytic subunit type 3, sequence (Q8NEB9 whole entry): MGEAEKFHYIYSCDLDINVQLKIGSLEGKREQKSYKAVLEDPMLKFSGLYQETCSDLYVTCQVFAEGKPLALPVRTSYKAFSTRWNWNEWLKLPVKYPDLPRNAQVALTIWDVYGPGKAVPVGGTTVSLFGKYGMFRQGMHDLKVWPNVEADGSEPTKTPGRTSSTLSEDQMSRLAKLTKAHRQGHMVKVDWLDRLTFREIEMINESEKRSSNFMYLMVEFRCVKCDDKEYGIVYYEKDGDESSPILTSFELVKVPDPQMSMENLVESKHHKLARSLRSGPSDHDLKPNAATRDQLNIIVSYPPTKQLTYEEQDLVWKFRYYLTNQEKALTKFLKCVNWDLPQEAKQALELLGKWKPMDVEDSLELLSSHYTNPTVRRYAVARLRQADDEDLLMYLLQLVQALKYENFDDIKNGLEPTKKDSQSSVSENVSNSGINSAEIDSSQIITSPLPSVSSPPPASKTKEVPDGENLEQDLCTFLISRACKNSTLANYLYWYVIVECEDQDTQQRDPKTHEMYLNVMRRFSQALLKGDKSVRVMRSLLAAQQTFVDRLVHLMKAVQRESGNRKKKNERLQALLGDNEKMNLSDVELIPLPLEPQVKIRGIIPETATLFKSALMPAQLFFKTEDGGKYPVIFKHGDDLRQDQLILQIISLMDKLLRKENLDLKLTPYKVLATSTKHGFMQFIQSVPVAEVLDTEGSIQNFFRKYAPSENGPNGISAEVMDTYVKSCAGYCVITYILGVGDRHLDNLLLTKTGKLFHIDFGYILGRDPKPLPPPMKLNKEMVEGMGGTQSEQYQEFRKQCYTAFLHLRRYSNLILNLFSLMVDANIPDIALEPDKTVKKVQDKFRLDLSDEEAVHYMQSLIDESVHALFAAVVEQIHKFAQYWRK

[22] = AUC (0 to 8 hrs) in Sprague-Dawley rat brain at 5 mg/kg, po administered as single dose and measured after 8 hrs by LC-MS analysis; type: ADME, organism-based; parameters: time 8 hrs, dose 5 mg/kg, route po; conditions: in vivo
Procedure, shortened: (§3)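 Male Sprague Dawley rats given a single oral dose of 5 mg/kg (5 mL/kg) in 20% Captisol, pH adjusted to 3. Three rats per time point (30 min, 2, 4, 8 h); heart-puncture blood into lithium-heparin, plasma separated, brain collected. Samples precipitated with acetonitrile containing diazepam internal standard, then LC-MS quantification.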

[23] = AUC (0 to 8 hrs) in Sprague-Dawley rat plasma at 5 mg/kg, po administered as single dose and measured after 8 hrs by LC-MS analysis; type: ADME, organism-based; parameters: dose 5 mg/kg, time 8 hrs, route po; procedure, shortened: as §3
[24] = Toxicity in Sprague-Dawley rat assessed as increase in insulin concentration at 5 mg/kg, po measured upto 8 hrs by ELISA; type: organism-based; conditions: in vivo
Procedure, shortened: (§4)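 Male SD rats dosed orally at 5 mg/kg in 20% Captisol, with vehicle controls. Plasma was taken by heart puncture at 30 min, 2, 4 and 8 h, three rats per point. Insulin was measured by rat/mouse insulin ELISA and glucose by colorimetric assay.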

[25] = Toxicity in Sprague-Dawley rat assessed as increase in glucose concentration at 5 mg/kg, po measured upto 8 hrs by glucose colorimetric assay; type: organism-based; conditions: in vivo; procedure, shortened: as §4
[26] = Metabolic stability in Sprague-Dawley rat hepatocytes assessed as parent compound remaining at 5 uM measured after 3 hrs by LC-MS analysis; type: ADME, cell-based, Hepatocyte; conditions: read-out: Stability; procedure, shortened: as §1
[27] = Metabolic stability in human hepatocytes assessed as parent compound remaining at 5 uM measured after 3 hrs by LC-MS analysis; type: ADME, cell-based, Hepatocyte; conditions: read-out: Stability; procedure, shortened: as §1
[28] = Metabolic stability in CD-1 mouse hepatocytes assessed as parent compound remaining at 5 uM measured after 3 hrs by LC-MS analysis; type: ADME, cell-based, Hepatocyte; conditions: read-out: Stability; procedure, shortened: as §1
[29] = Metabolic stability in Beagle dog hepatocytes assessed as parent compound remaining at 5 uM measured after 3 hrs by LC-MS analysis; type: ADME, cell-based, Canis lupus familiaris, Hepatocyte; conditions: read-out: Stability; procedure, shortened: as §1
CYP1A1 = target: T4, CYP1A1 (Homo sapiens, UniProt P04798); test: Stability of compound assessed as recombinant human CYP1A1-mediated drug metabolism by measuring compound remaining at 1 uM incubated for 60 mins by LC-MS analysis; type: ADME; conditions: read-out: Stability
T4 sequence (P04798 whole entry): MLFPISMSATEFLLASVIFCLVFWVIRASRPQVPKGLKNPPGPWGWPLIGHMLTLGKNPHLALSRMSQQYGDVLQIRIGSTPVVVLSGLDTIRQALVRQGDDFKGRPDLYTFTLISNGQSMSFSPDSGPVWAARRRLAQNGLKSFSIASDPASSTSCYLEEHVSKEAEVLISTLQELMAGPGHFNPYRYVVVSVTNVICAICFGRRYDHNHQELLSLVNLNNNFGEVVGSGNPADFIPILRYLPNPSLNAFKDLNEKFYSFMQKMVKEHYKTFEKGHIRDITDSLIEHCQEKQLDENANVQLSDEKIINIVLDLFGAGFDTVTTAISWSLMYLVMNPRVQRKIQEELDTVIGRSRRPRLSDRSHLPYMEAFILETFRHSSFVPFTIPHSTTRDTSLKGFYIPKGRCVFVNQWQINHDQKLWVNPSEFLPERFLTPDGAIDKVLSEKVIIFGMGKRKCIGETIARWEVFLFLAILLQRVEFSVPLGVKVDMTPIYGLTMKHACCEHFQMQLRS
Procedure, shortened: (§5)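 Recombinant human CYP1A1 or CYP1A2 Supersomes at 25 pmol/mL, with compound at 1 µM (0.25% DMSO) and an NADP+-regenerating cofactor mix, at 37 °C. Reactions stopped with ACN plus internal standard at 0 and 60 min. Controls: melatonin for CYP1A1 and phenacetin for CYP1A2, plus no-cofactor negatives. Duplicates.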

CYP1A2 = target: T5, CYP1A2 (Homo sapiens, UniProt P05177); test: Stability of compound assessed as recombinant human CYP1A2-mediated drug metabolism by measuring compound remaining at 1 uM incubated for 60 mins by LC-MS analysis; type: ADME; conditions: read-out: Stability; procedure, shortened: as §5
T5 sequence (P05177 whole entry): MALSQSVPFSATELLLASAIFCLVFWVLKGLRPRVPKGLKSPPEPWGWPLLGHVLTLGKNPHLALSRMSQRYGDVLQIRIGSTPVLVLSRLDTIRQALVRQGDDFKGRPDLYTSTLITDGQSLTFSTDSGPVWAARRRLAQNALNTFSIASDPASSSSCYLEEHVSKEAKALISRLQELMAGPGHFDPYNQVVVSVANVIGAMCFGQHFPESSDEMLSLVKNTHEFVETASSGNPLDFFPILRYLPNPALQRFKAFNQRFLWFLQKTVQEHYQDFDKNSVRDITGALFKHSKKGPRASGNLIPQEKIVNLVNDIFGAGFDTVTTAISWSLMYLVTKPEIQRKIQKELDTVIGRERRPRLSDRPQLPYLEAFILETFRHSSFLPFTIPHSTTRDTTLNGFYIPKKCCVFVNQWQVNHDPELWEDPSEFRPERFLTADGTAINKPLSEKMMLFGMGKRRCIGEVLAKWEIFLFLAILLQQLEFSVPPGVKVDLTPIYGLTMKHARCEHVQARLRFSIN

pKi [1] | pKi [2] | pIC50 (cells [3]) | pIC50 (cells [4]) | pIC50 (VL51) | pIC50 (cells [5]) | pIC50 (cells [6]) | hepatocyte CLint at 5 µM [7] [µL/min/1e6 cells] | hepatocyte CLint at 5 µM [8] [µL/min/1e6 cells] | hepatocyte CLint at 5 µM [9] [µL/min/1e6 cells] | hepatocyte CLint at 5 µM [10] [µL/min/1e6 cells] | half-life at 5 µM [11] [min] | half-life at 5 µM [12] [min] | half-life at 5 µM [13] [min] | half-life at 5 µM [14] [min] | SMILES | further results
6.90 | 7.80 | 6.70 | 7.03 | 6.82 | 6.71 | 6.45 |  |  |  |  |  |  |  |  | Nc1cc(C(F)F)c(-c2nc(C3=CCOCC3)nc(N3C4CCC3COC4)n2)cn1 | 
 |  |  |  |  |  |  | 50 | 18 | 45 | 22 | 17 | 47 | 18 | 39 | CCOc1ccc2ccc(=O)oc2c1 | 
5.95 | 7.66 | 6.77 | 7.07 | 6.51 | 6.43 | 6.93 | 2.11 | 2.99 | 0.42 | 3.56 | > 180 | > 180 | > 180 | > 180 | Nc1cc(C(F)F)c(-c2nc(C3CCOCC3)nc(N3C4CCC3COC4)n2)cn1 | pKd [15]: 8.30; pKd [16]: 6.38; pKd [17]: 5.19; pKd [18]: 4.81; pKd [19]: 5.25; pKd [20]: < 4.52; pKd [21]: 5.21; AUC [22]: 2659 ng·h/g; AUC(0-t) at 8 h [23]: 3760 ng·h/mL; Activity [24]: Non-Toxic; Activity [25]: Non-Toxic; remaining at 3 h, 5 µM [26]: 62.4%; remaining at 3 h, 5 µM [27]: 59.9%; remaining at 3 h, 5 µM [28]: 74.5%; remaining at 3 h, 5 µM [29]: 92.9%; remaining at 1 h, 1 µM (CYP1A1): 53.3%; remaining at 1 h, 1 µM (CYP1A2): 84.2%
